Results on ten compounds are retold here after ChEMBL document CHEMBL3044632, “Synthesis, crystal structure, and biological activity of 4-methyl-1,2,3-thiadiazole-containing 1,2,4-triazolo[3,4-b][1,3,4]thiadiazoles” (J Agric Food Chem, 2010).

Data set [1] has as its system Nicotiana tabacum. Nature of the data set: Induction of systemic acquired resistance in Nicotiana tabacum (tobacco) mosaic virus infected Nicotiana tabacum (tobacco) plant at 100 ug/mL at 25 degC for 72 hr. It is filed as functional. A digest of the protocol:
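Tobacco–TMV system used to assess induced resistance. The antiviral inhibition ratio was calculated from the mean number of viral lesions on inoculated leaves, relative to the matching control.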

Data set [2] concerns Tobacco mosaic virus. Put plainly: Antiviral activity against Tobacco mosaic virus (TMV) infected leaves assessed as viral inhibition at 100 ug/mL at 25 degC for 72 hr. It is filed as functional. The gist of the method: (§1)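 Systemic acquired resistance induction was assayed in a tobacco–TMV system. The antivirus inhibition ratio was calculated from the average number of viral lesions on inoculated leaves, relative to the corresponding control.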

For data set [3], the system named is Tobacco mosaic virus. Put plainly: Antiviral activity against Tobacco mosaic virus (TMV) infected leaves assessed as viral inhibition at 50 ug/mL at 25 degC for 72 hr. It is filed as functional. A digest of the protocol:
as §1

The test system of data set [4] is Tobacco mosaic virus. Put plainly: Antiviral activity against Tobacco mosaic virus (TMV) infected leaves assessed as viral inhibition at 500 ug/mL at 25 degC for 72 hr. It is filed as functional. A digest of the protocol:
as §1

Data set [5] has as its system Nicotiana tabacum. Put plainly: Phytotoxicity against Nicotiana tabacum (tobacco) plant at 50 to 500 ug/mL. It is filed as organism-based. To be noted: in vivo.
The subject of data set [6] is Rhizoctonia solani. Put plainly: Fungicide activity against Rhizoctonia solani Kuhn assessed as growth inhibition at 50 ug/mL at 24 to 26 degC measured after 2 days. It is filed as functional. To be noted: 48 h, read-out: GI.
A further data set has as its system Puccinia triticina. Nature of the data set: Fungicide activity against Puccinia triticina assessed as growth inhibition at 50 ug/mL at 24 to 26 degC measured after 2 days. It is filed as functional. To be noted: 48 h, read-out: GI.
The test system of data set [7] is Thanatephorus cucumeris. Nature of the data set: Fungicide activity against Thanatephorus cucumeris assessed as growth inhibition at 50 ug/mL at 24 to 26 degC measured after 2 days. It is filed as functional. The settings on record: 48 h, read-out: GI.
For data set [8], the system named is Botryosphaeria berengeriana. Put plainly: Fungicide activity against Botryosphaeria berengeriana assessed as growth inhibition at 50 ug/mL at 24 to 26 degC measured after 2 days. It is filed as functional. To be noted: 48 h, read-out: GI.
Data set [9] deals with Phytophthora infestans. Nature of the data set: Fungicide activity against Phytophthora infestans assessed as growth inhibition at 50 ug/mL at 24 to 26 degC measured after 2 days. It is filed as functional. The settings on record: 48 h, read-out: GI.
A further data set has as its system Fusarium oxysporum. Put plainly: Fungicide activity against Fusarium oxysporum assessed as growth inhibition at 50 ug/mL at 24 to 26 degC measured after 2 days. It is filed as functional. The settings on record: 48 h, read-out: GI.
The next data set has as its system Colletotrichum lagenaria. Put plainly: Fungicide activity against Colletotrichum lagenaria assessed as growth inhibition at 50 ug/mL at 24 to 26 degC measured after 2 days. It is filed as functional. The settings on record: 48 h, read-out: GI.
In another data set the test system is Cercospora beticola. Put plainly: Fungicide activity against Cercospora beticola assessed as growth inhibition at 50 ug/mL at 24 to 26 degC measured after 2 days. It is filed as functional. The settings on record: 48 h, read-out: GI.
Another data set has as its system Mycosphaerella arachidis. Put plainly: Fungicide activity against Mycosphaerella arachidis assessed as growth inhibition at 50 ug/mL at 24 to 26 degC measured after 2 days. The settings on record: 48 h, read-out: GI. It is filed as functional.
For data set [10], the system named is Alternaria solani. Put plainly: Fungicide activity against Alternaria solani assessed as growth inhibition at 50 ug/mL at 24 to 26 degC measured after 2 days. It is filed as functional. To be noted: 48 h, read-out: GI.
Another data set relates to Fusarium graminearum. Nature of the data set: Fungicide activity against Fusarium graminearum assessed as growth inhibition at 50 ug/mL at 24 to 26 degC measured after 2 days. It is filed as functional. The settings on record: 48 h, read-out: GI.
The test system of a further data set is Botrytis cinerea. Nature of the data set: Fungicide activity against Botryotinia fuckeliana assessed as growth inhibition at 50 ug/mL at 24 to 26 degC measured after 2 days. It is filed as functional. To be noted: 48 h, read-out: GI.
Data set [11] concerns Rhizoctonia solani. Nature of the data set: Fungicide activity against Rhizoctonia solani assessed as growth inhibition at 24 to 26 degC measured after 2 days. It is filed as functional, organism-based. The settings on record: 48 h.
Data set [12] has as its system Thanatephorus cucumeris. Nature of the data set: Fungicide activity against Thanatephorus cucumeris assessed as growth inhibition at 24 to 26 degC measured after 2 days. To be noted: 48 h. It is filed as functional, organism-based.
Data set [13] relates to Phytophthora infestans. Nature of the data set: Fungicide activity against Phytophthora infestans assessed as growth inhibition at 24 to 26 degC measured after 2 days. It is filed as functional, organism-based. The settings on record: 48 h.
Another data set concerns Macrophoma. Nature of the data set: Fungicide activity against Macrophoma kuwatsukai assessed as growth inhibition at 24 to 26 degC measured after 2 days. It is filed as functional, organism-based. The settings on record: 48 h.
In data set [14] the test system is Fusarium oxysporum f. sp. cucumerinum. Put plainly: Fungicide activity against Fusarium oxysporum f. cucumerinum assessed as growth inhibition at 24 to 26 degC measured after 2 days. It is filed as functional, organism-based. To be noted: 48 h.
Data set [15] concerns Alternaria solani. Put plainly: Fungicide activity against Alternaria solani assessed as growth inhibition at 24 to 26 degC measured after 2 days. It is filed as functional, organism-based. The settings on record: 48 h.

In brackets after ≈: the same amount, converted by molar mass. Activity calls are given as the source filed them. The calls are words filed in the database; no cut-off is given here.

What is called inhibition is the drop in the measured response relative to a control, in per cent. `NC(=O)c1ncn([C@@H]2O[C@H](CO)[C@@H](O)[C@H]2O)n1` [RIBAVIRIN]: the result in the data set with Nicotiana tabacum [1] was inactive. The inhibition at 100 µg/mL with Tobacco mosaic virus [2] was 21.6%. Also, in the data set on Tobacco mosaic virus [3], the inhibition at 50 µg/mL amounted to 16.7%. Further, the inhibition at 500 µg/mL with Tobacco mosaic virus [4] is 37.9%.
In the case of `Cc1nnsc1C1=NNC2SC(c3cccc([N+](=O)[O-])c3)=NN12` (stereo unspecified), the Activity entry in the data set on Nicotiana tabacum [5] is on record as “Toxic”. In addition, the inhibition at 100 µg/mL with Tobacco mosaic virus [2] was 44.4%. Also, the inhibition at 500 µg/mL in the data set on Tobacco mosaic virus [4] amounted to 44.4%. The inhibition of growth at 50 µg/mL is 11.1% with Rhizoctonia solani [6]; 10% in the data set with Puccinia triticina; 25% in the data set with Thanatephorus cucumeris [7]; 12.8% in data set [8]; 54.8% in the data set on Phytophthora infestans [9]; 47.2% in the data set with Fusarium oxysporum. The inhibition of growth at 50 µg/mL in the data set on Colletotrichum lagenaria is 0%; in the data set with Cercospora beticola it was 0%; in the data set with Mycosphaerella arachidis it was 7.7%; in the data set with Alternaria solani [10] it was 9.5%.
Take `Cc1nnsc1C1=NNC2SC(c3ccc(OC(F)(F)F)cc3)=NN12` (stereo unspecified): the Activity result in the data set with Nicotiana tabacum [5] is “Toxic”. In the data set on Tobacco mosaic virus [3], the inhibition at 50 µg/mL was 10.2%. Also, the inhibition of growth at 50 µg/mL with Rhizoctonia solani [6] was determined as 11.1%; in the data set with Puccinia triticina it was 70%; in the data set with Thanatephorus cucumeris [7] it was 30.4%; in data set [8], 17.9%; in the data set with Phytophthora infestans [9] it was 4.8%; in the data set on Fusarium oxysporum, 44.4%. Also, the inhibition of growth at 50 µg/mL with Colletotrichum lagenaria was 18.2%; in the data set with Cercospora beticola, 0%; in the data set with Mycosphaerella arachidis, 15.4%; in the data set with Alternaria solani [10], 9.5%.
For `Cc1nnsc1C1=NNC2SC(c3ccccc3OC(F)(F)F)=NN12` (stereo unspecified), in the data set on Nicotiana tabacum [5], the Activity entry was “Toxic”. Besides, in the data set on Tobacco mosaic virus [3], the inhibition at 50 µg/mL worked out at 25%. Moreover, the inhibition of growth at 50 µg/mL turned out to be 5.6% with Rhizoctonia solani [6]; 0% in the data set with Puccinia triticina; 35.7% in the data set on Thanatephorus cucumeris [7]; 15.4% in [8]; 0% with Phytophthora infestans [9]; 86% in the data set with Fusarium oxysporum. Further, the inhibition of growth at 50 µg/mL in the data set on Colletotrichum lagenaria was 45.5%; with Cercospora beticola it was 0%; in the data set on Mycosphaerella arachidis, 7.7%; with Alternaria solani [10], 4.8%.
In the case of `Cc1nnsc1C1=NNC2SC(c3ccncc3)=NN12` (stereo unspecified), the Activity entry with Nicotiana tabacum [5] is reported as “Toxic”. In addition, the inhibition at 50 µg/mL with Tobacco mosaic virus [3] was determined as 27%. The inhibition of growth at 50 µg/mL in the data set on Rhizoctonia solani [6] stood at 5.7%; in the data set on Puccinia triticina it was 10%; with Thanatephorus cucumeris [7] it was 44.6%; in [8] it was 7.7%; in the data set on Phytophthora infestans [9] it was 0%; in the data set on Fusarium oxysporum, 44.4%. Also, the inhibition of growth at 50 µg/mL in the data set with Colletotrichum lagenaria stood at 27.3%; with Cercospora beticola, 0%; in the data set on Mycosphaerella arachidis, 23.1%; in the data set on Alternaria solani [10], 9.5%.
As to `Cc1nnsc1C1=NNC2SC(c3cccc(OC(F)(F)F)c3)=NN12` (stereo unspecified), in the data set on Nicotiana tabacum [5], the Activity result is “Toxic”. Besides, in the data set with Tobacco mosaic virus [2], the inhibition at 100 µg/mL amounted to 30%. For the same compound, the inhibition at 500 µg/mL in the data set with Tobacco mosaic virus [4] was determined as 37.5%. Also, the inhibition of growth at 50 µg/mL with Thanatephorus cucumeris [7] stood at 35.2%; in data set [8], 25.6%; with Phytophthora infestans [9], 17.8%; in the data set on Fusarium graminearum, 4.8%; with Fusarium oxysporum, 18.6%; in the data set on Colletotrichum lagenaria, 13.8%. Moreover, the inhibition of growth at 50 µg/mL in the data set with Cercospora beticola worked out at 35.7%; with Mycosphaerella arachidis it was 23.1%; in the data set on Botrytis cinerea, 68.9%; in the data set with Alternaria solani [10], 23.7%.
The EC50 is the concentration at which the effect is half-maximal. `Cc1nnsc1C1=NNC2SC(C(Cl)(Cl)Cl)=NN12` (stereo unspecified): in the data set on Nicotiana tabacum [5], the Activity result is on record as “Toxic”. Moreover, in the data set with Tobacco mosaic virus [2], the inhibition at 100 µg/mL is 33.3%. Also, the inhibition at 500 µg/mL in the data set with Tobacco mosaic virus [4] came out at 27.8%. The EC50 turned out to be 4.1 µg/mL (≈ 11.9 µM) in the data set with Rhizoctonia solani [11]; 2.5 µg/mL (≈ 7.27 µM) with Thanatephorus cucumeris [12]; 12.5 µg/mL (≈ 36.4 µM) in the data set on Phytophthora infestans [13]; 6.4 µg/mL (≈ 18.6 µM) in the data set on Macrophoma; 11.2 µg/mL (≈ 32.6 µM) in data set [14]; 14.6 µg/mL (≈ 42.5 µM) in the data set with Alternaria solani [15]. Also, the inhibition of growth at 50 µg/mL was found to be 83.3% in the data set on Rhizoctonia solani [6]; 78.9% with Puccinia triticina; 84.8% in the data set with Thanatephorus cucumeris [7]; 83.9% in data set [8]; 70.7% in the data set with Phytophthora infestans [9]; 75% with Fusarium oxysporum. Besides, the inhibition of growth at 50 µg/mL in the data set on Colletotrichum lagenaria came to 64.7%; in the data set with Cercospora beticola, 71.4%; in the data set on Mycosphaerella arachidis, 63.6%; in the data set on Alternaria solani [10] it was 66.7%.
`CCc1cc(C2=NN3C(c4snnc4C)=NNC3S2)nn1C` (stereo unspecified): the Activity result in the data set with Nicotiana tabacum [5] is on record as “Toxic”. In addition, the inhibition at 50 µg/mL with Tobacco mosaic virus [3] amounted to 34.8%. Also, the inhibition of growth at 50 µg/mL is 19.4% with Rhizoctonia solani [6]; 10% in the data set with Puccinia triticina; 30.4% in the data set on Thanatephorus cucumeris [7]; 12.8% in data set [8]; 4.8% in the data set with Phytophthora infestans [9]; 47.2% in the data set with Fusarium oxysporum. In addition, the inhibition of growth at 50 µg/mL in the data set on Colletotrichum lagenaria turned out to be 0%; in the data set on Cercospora beticola it was 0%; in the data set with Mycosphaerella arachidis it was 7.7%; in the data set on Alternaria solani [10], 9.5%.
On to `COc1ccc(C2=NN3C(c4snnc4C)=NNC3S2)cc1` (stereo unspecified), for which, in the data set on Nicotiana tabacum [5], the Activity entry is “Toxic”. In addition, the inhibition at 50 µg/mL in the data set on Tobacco mosaic virus [3] stood at 17.9%. Further, the inhibition of growth at 50 µg/mL in the data set with Rhizoctonia solani [6] worked out at 11.1%; with Puccinia triticina, 10%; with Thanatephorus cucumeris [7], 46.4%; in data set [8], 7.7%; in the data set with Phytophthora infestans [9], 4.8%; in the data set on Fusarium oxysporum it was 44.4%. Besides, the inhibition of growth at 50 µg/mL in the data set with Colletotrichum lagenaria stood at 18.2%; with Cercospora beticola, 0%; in the data set with Mycosphaerella arachidis, 7.7%; in the data set with Alternaria solani [10], 0%.
With `Cc1ccc(NC(=O)c2snnc2C)cc1Cl` [TIADINIL], the Activity in the data set with Nicotiana tabacum [1] came out at 48.92%. Also, in the data set with Tobacco mosaic virus [2], the inhibition at 100 µg/mL was found to be 36.6%.
